ChEMBL document CHEMBL1944511, “Bakuchiol derivatives as novel and potent cytotoxic agents: a report” (Eur J Med Chem, 2012)

Tests used:
[1] = tested on: MCF7; assay: Growth inhibition of human MCF7 cells at 50 uM after 48 hrs by sulpharhodamine B assay; format: functional; conditions: MCF7, 48 h, read-out: GI
Method in brief: (§1)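 This is the SRB protein-stain assay on adherent cells in RPMI-1640/MEM with 10% FCS. Each compound in DMSO (vehicle <0.2%) was applied at a single fixed concentration for 48 h. Cells were fixed with TCA and stained with SRB, and the dye was solubilised in Tris and read at 570/620 nm. Percent growth inhibition is relative to vehicle-treated controls, reported as mean ± SD of three experiments run in triplicate.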

[2] = tested on: A549; assay: Growth inhibition of human A549 cells at 50 uM after 48 hrs by sulpharhodamine B assay; format: functional; conditions: A549, 48 h, read-out: GI; method in brief: as §1
[3] = tested on: IMR-32; assay: Growth inhibition of human IMR32 cells at 50 uM after 48 hrs by sulpharhodamine B assay; format: functional; conditions: IMR-32, 48 h, read-out: GI; method in brief: as §1
[4] = tested on: A549; assay: Growth inhibition of human A549 cells at 20 uM after 48 hrs by sulpharhodamine B assay; format: functional; conditions: A549, 48 h, read-out: GI; method in brief: as §1
[5] = tested on: A549; assay: Growth inhibition of human A549 cells at 30 uM after 48 hrs by sulpharhodamine B assay; format: functional; conditions: A549, 48 h, read-out: GI; method in brief: as §1
[6] = tested on: IMR-32; assay: Growth inhibition of human IMR32 cells at 30 uM after 48 hrs by sulpharhodamine B assay; format: functional; conditions: IMR-32, 48 h, read-out: GI; method in brief: as §1
[7] = tested on: HeLa; assay: Growth inhibition of human HeLa cells at 30 uM after 48 hrs by sulpharhodamine B assay; format: functional; conditions: read-out: GI; method in brief: as §1
[8] = tested on: MCF7; assay: Growth inhibition of human MCF7 cells at 10 uM after 48 hrs by sulpharhodamine B assay; format: functional; conditions: MCF7, 48 h, read-out: GI; method in brief: as §1
[9] = tested on: HEp-2; assay: Growth inhibition of human Hep2 cells at 50 uM after 48 hrs by sulpharhodamine B assay; format: functional; conditions: HEp-2, 48 h, read-out: GI; method in brief: as §1
[10] = tested on: HEp-2; assay: Growth inhibition of human Hep2 cells at 20 uM after 48 hrs by sulpharhodamine B assay; format: functional; conditions: HEp-2, 48 h, read-out: GI; method in brief: as §1
[11] = tested on: HEp-2; assay: Growth inhibition of human Hep2 cells at 10 uM after 48 hrs by sulpharhodamine B assay; format: functional; conditions: HEp-2, 48 h, read-out: GI; method in brief: as §1
[12] = tested on: HEp-2; assay: Growth inhibition of human Hep2 cells at 5 uM after 48 hrs by sulpharhodamine B assay; format: functional; conditions: HEp-2, 48 h, read-out: GI; method in brief: as §1
[13] = tested on: DU-145; assay: Growth inhibition of human DU145 cells at 20 uM after 48 hrs by sulpharhodamine B assay; format: functional; conditions: DU-145, 48 h, read-out: GI; method in brief: as §1
[14] = tested on: DU-145; assay: Growth inhibition of human DU145 cells at 10 uM after 48 hrs by sulpharhodamine B assay; format: functional; conditions: DU-145, 48 h, read-out: GI; method in brief: as §1
[15] = tested on: THP-1; assay: Growth inhibition of human THP1 cells at 10 uM after 48 hrs by sulpharhodamine B assay; format: functional; conditions: THP-1, 48 h, read-out: GI
Method in brief: (§2)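 Cells grown in RPMI-1640/MEM with 10% FCS, penicillin/streptomycin, 37 °C, 5% CO2. Seeded in 96-well plates, allowed to adhere overnight, then exposed 48 h to analogs in DMSO (vehicle <0.2% in controls). TCA-fixed, stained with 0.4% SRB in 1% acetic acid, dye solubilized in 10 mM Tris base, OD 570 nm (ref 620 nm). Mean ± SD of three experiments run in triplicate.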

[16] = tested on: PC-3; assay: Growth inhibition of human PC3 cells at 5 uM after 48 hrs by sulpharhodamine B assay; format: functional; conditions: PC-3, 48 h, read-out: GI; method in brief: as §2
[17] = tested on: IMR-32; assay: Growth inhibition of human IMR32 cells at 10 uM after 48 hrs by sulpharhodamine B assay; format: functional; conditions: IMR-32, 48 h, read-out: GI; method in brief: as §1
[18] = tested on: HCT-15; assay: Growth inhibition of human HCT15 cells at 10 uM after 48 hrs by sulpharhodamine B assay; format: functional; conditions: HCT-15, 48 h, read-out: GI; method in brief: as §1
[19] = tested on: HCT-15; assay: Growth inhibition of human HCT15 cells at 5 uM after 48 hrs by sulpharhodamine B assay; format: functional; conditions: HCT-15, 48 h, read-out: GI; method in brief: as §1
[20] = tested on: THP-1; assay: Cytotoxicity against human THP1 cells after 48 hrs by sulpharhodamine B assay; format: functional, cell-based; conditions: THP-1, 48 h
Method in brief: (§3)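 Cells were grown in RPMI-1640/MEM with 10% FCS and penicillin/streptomycin at 37 °C under 5% CO2, then seeded and left to adhere overnight. Analogs in DMSO (vehicle <0.2%) were added at several concentrations for 48 h. Cells were fixed with cold 50% TCA, stained with 0.4% SRB in 1% acetic acid, solubilised in 10 mM Tris, and read at OD 570/620 nm. IC50 came from non-linear regression.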

[21] = tested on: HL-60; assay: Cytotoxicity against human HL60 cells after 48 hrs by sulpharhodamine B assay; format: functional, cell-based; conditions: HL-60, 48 h, in the assay text read “MTT assay” for “sulpharhodamine B assay”
[22] = tested on: DU-145; assay: Cytotoxicity against human DU145 cells after 48 hrs by sulpharhodamine B assay; format: functional, cell-based; conditions: DU-145, 48 h; method in brief: as §3
[23] = tested on: MCF7; assay: Cytotoxicity against human MCF7 cells after 48 hrs by sulpharhodamine B assay; format: functional, cell-based; conditions: MCF7, 48 h; method in brief: as §3
[24] = tested on: A549; assay: Cytotoxicity against human A549 cells after 48 hrs by sulpharhodamine B assay; format: functional, cell-based; conditions: A549, 48 h; method in brief: as §3
[25] = tested on: SF-295; assay: Cytotoxicity against human SF295 cells after 48 hrs by sulpharhodamine B assay; format: functional, cell-based; conditions: SF-295, 48 h; method in brief: as §3
[26] = tested on: HL-60; assay: Cytotoxicity against human HL60 cells after 48 hrs by MTT assay; format: functional, cell-based; conditions: for IC50: HL-60, 48 h
Method in brief: (§4)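 Exponentially growing HL-60 cells (1.5×10^4 per well) in 96-well plates were exposed to a range of compound concentrations in DMSO, with vehicle-only controls. MTT (2.5 mg/mL stock) was added for 3–4 h at 37 °C, and formazan was dissolved in DMSO and read at OD 570/620 nm. […] Data are mean ± SD of n = 6 wells from two experiments.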

[27] = tested on: HL-60; assay: Cytotoxicity against human HL60 cells by MTT assay; format: functional, cell-based; conditions: TDE = time-dependent effect; method in brief: as §4
[28] = tested on: HL-60; assay: Induction of apoptosis in human HL60 cells assessed as increase in […] sub-G0 fraction at 5 uM by propidium iodide staining-based flow cytometric analysis (reference value: 6%); format: functional
[29] = tested on: HL-60; assay: Induction of apoptosis in human HL60 cells assessed as increase in […] sub-G0 fraction at 10 uM by propidium iodide staining-based flow cytometric analysis (reference value: 6%); format: functional
[30] = tested on: HL-60; assay: Induction of apoptosis in human HL60 cells assessed as increase in […] sub-G0 fraction at 20 uM by propidium iodide staining-based flow cytometric analysis (reference value: 6%); format: functional
[31] = tested on: HL-60; assay: Induction of apoptosis in human HL60 cells assessed as increase in […] sub-G0 fraction at 30 uM by propidium iodide staining-based flow cytometric analysis (reference value: 6%); format: functional
[32] = tested on: HL-60; assay: Induction of apoptosis in human HL60 cells assessed as loss of mitochondrial membrane potential at 1 uM after 24 hrs by rodamine-123 staining-based flow cytometric analysis (reference value: 6%); format: functional
[33] = tested on: HL-60; assay: Induction of apoptosis in human HL60 cells assessed as loss of mitochondrial membrane potential at 5 uM after 24 hrs by rodamine-123 staining-based flow cytometric analysis (reference value: 6%); format: functional
[34] = tested on: HL-60; assay: Induction of apoptosis in human HL60 cells assessed as loss of mitochondrial membrane potential at 30 uM after 24 hrs by rodamine-123 staining-based flow cytometric analysis; format: functional
[35] = tested on: HL-60; assay: Induction of apoptosis in human HL60 cells assessed as loss of mitochondrial membrane potential after 24 hrs by rodamine-123 staining-based flow cytometric analysis; format: functional, cell-based

SMILES | inhibition of growth at 50 µM [1] [%] | inhibition of growth at 50 µM [2] [%] | inhibition of growth at 50 µM [3] [%] | inhibition of growth at 20 µM [4] [%] | inhibition of growth at 30 µM [5] [%] | inhibition of growth at 30 µM [6] [%] | inhibition of growth at 30 µM [7] [%] | inhibition of growth at 10 µM [8] [%] | inhibition of growth at 50 µM [9] [%] | inhibition of growth at 20 µM [10] [%] | inhibition of growth at 10 µM [11] [%] | inhibition of growth at 5 µM [12] [%] | inhibition of growth at 20 µM [13] [%] | inhibition of growth at 10 µM [14] [%] | inhibition of growth at 10 µM [15] [%] | inhibition of growth at 5 µM [16] [%] | inhibition of growth at 10 µM [17] [%] | inhibition of growth at 10 µM [18] [%] | inhibition of growth at 5 µM [19] [%] | IC50 [20] [µM] | further results
COc1ccc(/C=C/[C@](C)(/C=C/c2ccc(O)cc2)CCC=C(C)C)cc1 | 77 | 70 | 69 | 69 | 55 | 51 | 56 | 37 | 62 | 58 | 46 | 23 | 73 | 57 | 62 | 23 | 32 | 50 | 28 | 4.2 | IC50 [21]: 2000 nM; IC50 [22]: 11 µM; IC50 [23]: 23 µM; IC50 [24]: 12 µM; IC50 [25]: 22 µM; Activity [26]: Dose-dependent effect; IC50 [26]: 2000 nM; Activity [27]: tde; Activity [28]: 8%; Activity [29]: 41%; Activity [30]: 54%; Activity [31]: 66%; Activity [32]: 14.4%; Activity [33]: 20.6%; Activity [34]: 55.4%; Activity [35]: Dose-dependent effect
CC1C(C(C)(C)O)CCC1(C)/C=C/c1ccc(O)cc1 (configuration not stated) | 79 | 76 | 85 | 53 | 61 | 57 | 52 | 32 | 65 | 50 | 34 | 17 | 54 | 50 | 65 | 24 | 50 | 55 | 29 | 3.5 | IC50 [21]: 1800 nM; IC50 [22]: 14 µM; IC50 [23]: 22 µM; IC50 [24]: 17 µM; IC50 [25]: 23 µM; Activity [26]: Dose-dependent effect; IC50 [26]: 1800 nM; Activity [27]: tde; Activity [28]: 12%; Activity [29]: 34%; Activity [30]: 48%; Activity [31]: 68%; Activity [32]: 12.4%; Activity [33]: 17.9%; Activity [34]: 54%; Activity [35]: Dose-dependent effect
